Calls of active or inactive are those of the source. No cut-off for these calls is given here.
Key:
[1] = test system: HepG2; test: Reduction of glucose consumption in insulin-resistant human HepG2 cells at 1 mM after 24 hrs by glucose oxidase method in presence of 0.1 uM of insulin; type: functional, cell-based
How it was run: (§1)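 HepG2 cells in DMEM (22.2 mM glucose) with 10% FBS, exposed to 0.1 μM insulin from plating for 2 days. At confluence, given fresh 22.2 mM glucose DMEM with test agents for 24 h. Medium glucose measured by glucose oxidase. Consumption = blank minus remaining glucose, normalized to MTT. Three independent experiments.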

[2] = test system: Rattus norvegicus; test: Antiobesity activity in Wistar rat high fat diet-induced NAFLD model assessed as reduction of fat mass at 150 mg/kg, po qd for 4 weeks; type: functional; set-up: scale not given: the % may be the effect or the level left
How it was run: (§2)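 Male Wistar rats (160−180 g) fed high-fat diet (50.55% calories from fat), n = 10 per group. Dosed orally at 150 mg/kg/day for 4 weeks. Body, liver and fat weights and food intake recorded. Serum lipids, AST, ALT and glucose measured on a biochemistry analyzer. Fasting insulin measured by kit; adiponectin and leptin by ELISA. Mean ± SD; percent change vs HFD group.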

[3] = test system: Rattus norvegicus; test: Antiobesity activity in Wistar rat high fat diet-induced NAFLD model assessed as reduction of serum HDL-cholesterol level at 150 mg/kg, po qd for 4 weeks; type: functional; how it was run: as §2
[4] = test system: Mus musculus; test: Antiobesity activity in C57BL/6J mouse high fat diet-induced NAFLD model assessed as reduction of serum HDL-cholesterol level at 150 mg/kg, po qd for 7 weeks; type: functional; set-up: scale not given: the % may be the effect or the level left
How it was run: (§3)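 Male C57BL/6J mice, 3 weeks old, fed high-fat diet (60.0% calories from fat) ad libitum for 8 weeks, then randomized into groups of 10. Body weight and food intake recorded daily. Serum markers measured after sacrifice; fasting glucose included. Percent change = (V_HFD − V_treatment)/V_HFD × 100.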

[5] = test system: Mus musculus; test: Antiobesity activity in C57BL/6J mouse high fat diet-induced NAFLD model assessed as reduction of postprandial glucose level at 150 mg/kg, po qd for 6 weeks by oral glucose tolerance test; type: functional, organism-based; set-up: dose 150 mg/kg
How it was run: (§4)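 DIO C57BL/6J mice (HFD 60.0% fat) dosed orally for 6 weeks, n = 5, fasted overnight. Glucose load given either orally at 3.0 g/kg (OGTT) or intravenously at 0.5 g/kg (IGTT). Tail-vein blood sampled at 0, 15, 30, 60, 90, 120 and 180 min.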

[6] = test system: HepG2; test: Reduction of glucose consumption in insulin-resistant human HepG2 cells at 1 mM after 24 hrs by glucose oxidase method in presence of 22.2 mM of glucose; type: functional, cell-based; how it was run: as §1
[7] = test system: Rattus norvegicus; test: Antiobesity activity in Wistar rat high fat diet-induced NAFLD model assessed as increase of adiponectin level at 150 mg/kg, po qd for 4 weeks; type: functional; how it was run: as §2
[8] = test system: Rattus norvegicus; test: Antiobesity activity in Wistar rat high fat diet-induced NAFLD model assessed as reduction of fasting blood glucose level at 150 mg/kg, po qd for 4 weeks; type: functional; set-up: scale not given: the % may be the effect or the level left; how it was run: as §2
[9] = test system: Rattus norvegicus; test: Antiobesity activity in Wistar rat high fat diet-induced NAFLD model assessed as reduction of liver weight at 150 mg/kg, po qd for 4 weeks; type: functional; set-up: scale not given: the % may be the effect or the level left; how it was run: as §2
[10] = test system: Rattus norvegicus; test: Antiobesity activity in Wistar rat high fat diet-induced NAFLD model assessed as reduction of serum insulin level at 150 mg/kg, po qd for 4 weeks; type: functional; set-up: scale not given: the % may be the effect or the level left; how it was run: as §2
[11] = test system: Mus musculus; test: Antiobesity activity in C57BL/6J mouse high fat diet-induced NAFLD model assessed as reduction of serum LDL-cholesterol level at 150 mg/kg, po qd for 7 weeks; type: functional; set-up: scale not given: the % may be the effect or the level left; how it was run: as §3
[12] = test system: Rattus norvegicus; test: Antiobesity activity in Wistar rat high fat diet-induced NAFLD model assessed as reduction of serum AST level at 150 mg/kg, po qd for 4 weeks; type: functional; how it was run: as §2
[13] = test system: Rattus norvegicus; test: Antiobesity activity in Wistar rat high fat diet-induced NAFLD model assessed as reduction of serum total cholesterol level at 150 mg/kg, po qd for 4 weeks; type: functional; how it was run: as §2
[14] = test system: Mus musculus; test: Antiobesity activity in C57BL/6J mouse high fat diet-induced NAFLD model assessed as reduction of body weight at 150 mg/kg, po qd for 7 weeks; type: functional; set-up: scale not given: the % may be the effect or the level left; how it was run: as §3
[15] = test system: 3T3-L1; test: Down-regulation of […] expression in mouse 3T3L1 cells at 1 mM after 24 hrs by ELISA; type: functional
How it was run: (§5)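 3T3-L1 preadipocytes grown to 2 days post-confluence. Differentiated with 0.5 mM IBMX, 0.25 μM dexamethasone and 1 μg/mL insulin for 2 days, then insulin alone for 2 days, then 10% FBS DMEM. On day 12, treated 24 h; secreted adiponectin and leptin measured by ELISA. Three independent experiments.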

[16] = test system: Rattus norvegicus; test: Antiobesity activity in Wistar rat high fat diet-induced NAFLD model assessed as reduction of serum LDL-cholesterol level at 150 mg/kg, po qd for 4 weeks; type: functional; how it was run: as §2
[17] = test system: Mus musculus; test: Antiobesity activity in C57BL/6J mouse high fat diet-induced NAFLD model assessed as reduction of serum triglycerides level at 150 mg/kg, po qd for 7 weeks; type: functional; set-up: scale not given: the % may be the effect or the level left; how it was run: as §3
[18] = test system: Mus musculus; test: Antiobesity activity in C57BL/6J mouse high fat diet-induced NAFLD model assessed as reduction of fasting blood glucose level at 150 mg/kg, po qd for 7 weeks; type: functional; set-up: scale not given: the % may be the effect or the level left; how it was run: as §3
[19] = test system: Rattus norvegicus; test: Antiobesity activity in Wistar rat high fat diet-induced NAFLD model assessed as reduction of liver triglycerides level at 150 mg/kg, po qd for 4 weeks; type: functional; set-up: scale not given: the % may be the effect or the level left
How it was run: (§6)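 Male Wistar rats on high-fat diet (50.55% fat), dosed orally at 150 mg/kg/day for 4 weeks, n = 10. Liver homogenized in 50 mM Tris-HCl pH 7.4 with 150 mM NaCl, 1 mM PMSF and 1 mM EDTA, then triglycerides and total cholesterol assayed. Liver sections stained with H&E to assess lipid droplets.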

[20] = test system: Rattus norvegicus; test: Antiobesity activity in Wistar rat high fat diet-induced NAFLD model assessed as reduction of body weight at 150 mg/kg, po qd for 4 weeks; type: functional; set-up: scale not given: the % may be the effect or the level left; how it was run: as §2
[21] = test system: Mus musculus; test: Antiobesity activity in C57BL/6J mouse high fat diet-induced NAFLD model assessed as reduction of fat mass in epididymal and abdominal at 150 mg/kg, po qd for 7 weeks; type: functional, organism-based; set-up: dose 150 mg/kg; how it was run: as §3
[22] = test system: Mus musculus; test: Antiobesity activity in C57BL/6J mouse high fat diet-induced NAFLD model assessed as reduction of serum free fatty acid level at 150 mg/kg, po qd for 7 weeks; type: functional; set-up: scale not given: the % may be the effect or the level left; how it was run: as §3
[23] = test system: Mus musculus; test: Antiobesity activity in C57BL/6J mouse high fat diet-induced NAFLD model assessed as reduction of postprandial glucose level at 150 mg/kg, po qd for 6 weeks by intravenous glucose tolerance test; type: functional, organism-based; set-up: dose 150 mg/kg; how it was run: as §4
[24] = test system: 3T3-L1; test: Up-regulation of adiponectin expression in mouse 3T3L1 cells at 1 mM after 24 hrs by ELISA; type: functional; how it was run: as §5
[25] = test system: Rattus norvegicus; test: Antiobesity activity in Wistar rat high fat diet-induced NAFLD model assessed as reduction of liver total cholesterol level at 150 mg/kg, po qd for 4 weeks; type: functional; set-up: scale not given: the % may be the effect or the level left; how it was run: as §6
[26] = test system: Rattus norvegicus; test: Antiobesity activity in Wistar rat high fat diet-induced NAFLD model assessed as reduction of serum triglycerides level at 150 mg/kg, po qd for 4 weeks; type: functional; how it was run: as §2
[27] = test system: Rattus norvegicus; test: Antiobesity activity in Wistar rat high fat diet-induced NAFLD model assessed as reduction of serum ALT level at 150 mg/kg, po qd for 4 weeks; type: functional; how it was run: as §2
[28] = test system: Mus musculus; test: Antiobesity activity in C57BL/6J mouse high fat diet-induced NAFLD model assessed as reduction of serum ALT level at 150 mg/kg, po qd for 7 weeks; type: functional; set-up: scale not given: the % may be the effect or the level left; how it was run: as §3
[29] = test system: Rattus norvegicus; test: Antiobesity activity in Wistar rat high fat diet-induced NAFLD model assessed as reduction of leptin level at 150 mg/kg, po qd for 4 weeks; type: functional; how it was run: as §2

For `CN(C)C(=N)NC(=N)N` [METFORMIN], the Activity [1] was “Active”, the Activity [2] was 18.1% and the Activity [3] was 0.28 mmol/L. The Activity [4] was 46.7%, the Activity [5] was “Active” and the Activity [6] was “Active”. The Activity [7] was 198.3 µg/mL, the Activity [8] was 19.7% and the Activity [9] was 2.2%. The Activity [10] was 12.8%, the Activity [11] was 44.4% and the Activity [12] was 89 U/L. For the same compound, the Activity [13] was 1.99 mmol/L, the Activity [14] was 9.62% and the Activity [15] was 360.8 pg/mL. It also gave an Activity [16] of 0.15 mmol/L, an Activity [17] of 29.3% and an Activity [18] of 10.3%. For the same compound, the Activity [19] was 48.8%, the Activity [20] was 5.2% and the Activity [21] was “Active”. For the same compound, the Activity [22] was 3.7%, the Activity [23] was “Active” and the Activity [24] was 125.8 pg/mL. It also gave an Activity [25] of 50%, an Activity [26] of 1.6 mmol/L and an Activity [27] of 39 U/L. The Activity [28] was 66% and the Activity [29] was 13.6 ng/mL.

Reference: ChEMBL document CHEMBL2176990, “Synthesis and biological evaluation of 5-benzylidenepyrimidine-2,4,6(1H,3H,5H)-trione derivatives for the treatment of obesity-related nonalcoholic fatty liver disease” (J Med Chem, 2012)
